Results: ChEMBL document CHEMBL4680093 (J Med Chem, 2016)

Experiments:
[1] = target: 11-beta-hydroxysteroid dehydrogenase 1 (Homo sapiens, UniProt P28845); assay: Inhibition of human 11beta-HSD1 expressed in HEK293 cells using cortisone by ELISA
[2] = In-vivo inhibition of 11beta-HSD1 activity in C57BL/6 mouse epididymal fat assessed as reduction in cortisone to-cortisol conversion at 10 mg/kg, po measured after 2 hrs by ELISA; format: functional; settings: C57BL/6, Epididymal fat pad
In short: (§1)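 Male C57BL/6 mice dosed orally once at 3, 10 or 30 mg/kg in sterile water containing 0.5% methylcellulose and 1% Tween80, then sacrificed at 2 or 6 h. Liver and epididymal fat pads incubated ex vivo in culture medium containing cortisone. Cortisol formed was measured by ELISA and reported as % inhibition versus vehicle.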

[3] = target: T1, Nuclear receptor subfamily 1 group I member 2 (Homo sapiens, UniProt O75469); assay: Activation of PXR (unknown origin) at 10 uM relative to rifampicin; format: ADME
T1 sequence (O75469 whole entry): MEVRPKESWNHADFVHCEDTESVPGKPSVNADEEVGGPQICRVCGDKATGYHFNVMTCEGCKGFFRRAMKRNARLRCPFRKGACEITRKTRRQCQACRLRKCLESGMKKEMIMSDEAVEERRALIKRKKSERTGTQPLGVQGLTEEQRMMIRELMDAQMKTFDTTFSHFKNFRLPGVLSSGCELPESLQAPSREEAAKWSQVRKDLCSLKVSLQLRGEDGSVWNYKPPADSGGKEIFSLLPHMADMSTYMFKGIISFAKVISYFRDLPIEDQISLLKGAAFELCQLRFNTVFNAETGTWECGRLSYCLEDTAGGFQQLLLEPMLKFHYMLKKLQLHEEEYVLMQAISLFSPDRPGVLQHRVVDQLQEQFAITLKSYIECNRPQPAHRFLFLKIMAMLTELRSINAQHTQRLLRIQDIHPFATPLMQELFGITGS

[4] = Volume of distribution at steady state in rat at 1 mg/kg, iv; format: ADME, organism-based; settings: in vivo, read-out: Vdss
In short: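 Single-dose PK study. The iv dose was given in 10% hydroxypropyl-β-cyclodextrin and the oral dose in 0.5% methylcellulose/1% Tween80. Mouse and rat received 1 mg/kg iv and 5 mg/kg po. Dog received 0.5 mg/kg iv and 4 mg/kg po. CL, Vss, t1/2, AUC, Cmax, tmax and F were derived.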

[5] = target: T2, Mineralocorticoid receptor (Homo sapiens, UniProt P08235); assay: Antagonist activity at mineralocorticoid receptor (unknown origin)
T2 sequence (P08235 whole entry): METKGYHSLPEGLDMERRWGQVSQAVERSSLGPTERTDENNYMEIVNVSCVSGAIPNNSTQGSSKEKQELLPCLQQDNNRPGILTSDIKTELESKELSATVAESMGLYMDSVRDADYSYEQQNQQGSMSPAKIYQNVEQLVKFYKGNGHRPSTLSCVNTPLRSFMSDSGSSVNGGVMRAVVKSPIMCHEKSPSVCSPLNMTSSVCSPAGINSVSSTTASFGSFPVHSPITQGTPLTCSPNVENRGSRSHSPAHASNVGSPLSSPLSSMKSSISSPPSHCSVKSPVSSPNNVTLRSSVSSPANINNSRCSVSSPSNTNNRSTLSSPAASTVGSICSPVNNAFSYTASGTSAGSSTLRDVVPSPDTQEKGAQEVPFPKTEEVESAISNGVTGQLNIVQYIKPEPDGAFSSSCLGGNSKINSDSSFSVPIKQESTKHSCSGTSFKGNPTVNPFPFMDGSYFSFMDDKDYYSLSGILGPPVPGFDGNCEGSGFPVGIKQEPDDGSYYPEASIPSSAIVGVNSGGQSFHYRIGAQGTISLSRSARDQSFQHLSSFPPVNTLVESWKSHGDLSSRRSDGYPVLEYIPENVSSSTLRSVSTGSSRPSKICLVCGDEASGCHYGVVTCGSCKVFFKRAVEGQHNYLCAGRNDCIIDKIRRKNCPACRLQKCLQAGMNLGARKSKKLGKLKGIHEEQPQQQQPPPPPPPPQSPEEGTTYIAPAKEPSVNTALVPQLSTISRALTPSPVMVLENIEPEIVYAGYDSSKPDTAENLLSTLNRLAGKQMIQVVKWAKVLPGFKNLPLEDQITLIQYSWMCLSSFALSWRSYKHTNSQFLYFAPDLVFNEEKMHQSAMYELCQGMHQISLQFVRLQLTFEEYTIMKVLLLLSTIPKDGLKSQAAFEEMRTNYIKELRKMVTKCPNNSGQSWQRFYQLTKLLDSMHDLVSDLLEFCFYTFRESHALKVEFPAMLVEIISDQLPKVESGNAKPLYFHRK

[6] = target: T3, 11-beta-hydroxysteroid dehydrogenase type 2 (Homo sapiens) (UniProt P80365); assay: Inhibition of human 11beta-HSD2 expressed in microsomes at 10 uM relative to control; settings: Microsome
T3 sequence (whole entry): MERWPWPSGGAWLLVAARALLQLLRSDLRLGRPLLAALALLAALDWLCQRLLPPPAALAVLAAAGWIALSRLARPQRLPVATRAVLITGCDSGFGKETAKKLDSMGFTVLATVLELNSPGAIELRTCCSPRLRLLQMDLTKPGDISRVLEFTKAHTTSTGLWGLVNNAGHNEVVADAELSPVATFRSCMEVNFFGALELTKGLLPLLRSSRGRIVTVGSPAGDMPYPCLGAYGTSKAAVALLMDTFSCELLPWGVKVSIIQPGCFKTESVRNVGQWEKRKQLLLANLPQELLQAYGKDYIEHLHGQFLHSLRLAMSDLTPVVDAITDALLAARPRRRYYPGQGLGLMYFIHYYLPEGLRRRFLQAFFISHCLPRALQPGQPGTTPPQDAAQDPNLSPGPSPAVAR

[7] = Ratio of unbound Cmax in mouse plasma at 10 mg/kg, po measured after 2 hrs post dose to IC50 for human ERG expressed in CHO cells; format: ADME, organism-based; settings: in vivo
[8] = Toxicity in male mouse during 4-week repeated once daily oral-dose toxicity study; settings: in vivo, time 4 weeks
In short: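 Mice of both sexes were dosed orally once daily for 4 weeks at 40, 100, 250 and 625 mg/kg. Toxicity was assessed and the NOAEL determined.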

[9] = Genotoxicity in Salmonella typhimurium by reverse mutation assay; format: toxicity; settings: salmonella enterica subsp. enterica serovar typhimurium
[10] = In-vivo inhibition of 11beta-HSD1 activity in C57BL/6 mouse liver assessed as reduction in cortisone to-cortisol conversion at 30 mg/kg, po measured after 2 hrs by ELISA; format: functional; settings: C57BL/6, Liver
In short: as §1

[11] = target: Voltage-gated inwardly rectifying potassium channel KCNH2 (Homo sapiens, UniProt Q12809); assay: Inhibition of human ERG expressed in CHO cells by whole-cell patch clamp assay; format: cell-based
In short: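 hERG channels stably expressed in CHO cells were recorded by whole-cell patch clamp, and an IC50 was estimated.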

[12] = Toxicity in dog assessed as induction of abnormal changes in cardiovascular system up to 400 mg/kg, po; format: organism-based, Canis lupus familiaris; settings: in vivo
In short: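 Dogs fitted with telemetry were given oral doses of up to 400 mg/kg. Cardiovascular and respiratory systems were monitored for abnormal changes.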

Chain of 11-beta-hydroxysteroid dehydrogenase 1 (P28845 whole entry): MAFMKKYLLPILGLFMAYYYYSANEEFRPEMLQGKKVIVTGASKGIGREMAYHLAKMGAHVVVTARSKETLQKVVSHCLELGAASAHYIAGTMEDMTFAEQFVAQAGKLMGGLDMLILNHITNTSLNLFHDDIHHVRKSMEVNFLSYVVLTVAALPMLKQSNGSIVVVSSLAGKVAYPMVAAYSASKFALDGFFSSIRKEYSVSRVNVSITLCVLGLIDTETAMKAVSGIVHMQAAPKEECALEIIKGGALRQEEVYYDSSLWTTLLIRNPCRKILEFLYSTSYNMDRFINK
Chain of Voltage-gated inwardly rectifying potassium channel KCNH2 (Q12809 whole entry): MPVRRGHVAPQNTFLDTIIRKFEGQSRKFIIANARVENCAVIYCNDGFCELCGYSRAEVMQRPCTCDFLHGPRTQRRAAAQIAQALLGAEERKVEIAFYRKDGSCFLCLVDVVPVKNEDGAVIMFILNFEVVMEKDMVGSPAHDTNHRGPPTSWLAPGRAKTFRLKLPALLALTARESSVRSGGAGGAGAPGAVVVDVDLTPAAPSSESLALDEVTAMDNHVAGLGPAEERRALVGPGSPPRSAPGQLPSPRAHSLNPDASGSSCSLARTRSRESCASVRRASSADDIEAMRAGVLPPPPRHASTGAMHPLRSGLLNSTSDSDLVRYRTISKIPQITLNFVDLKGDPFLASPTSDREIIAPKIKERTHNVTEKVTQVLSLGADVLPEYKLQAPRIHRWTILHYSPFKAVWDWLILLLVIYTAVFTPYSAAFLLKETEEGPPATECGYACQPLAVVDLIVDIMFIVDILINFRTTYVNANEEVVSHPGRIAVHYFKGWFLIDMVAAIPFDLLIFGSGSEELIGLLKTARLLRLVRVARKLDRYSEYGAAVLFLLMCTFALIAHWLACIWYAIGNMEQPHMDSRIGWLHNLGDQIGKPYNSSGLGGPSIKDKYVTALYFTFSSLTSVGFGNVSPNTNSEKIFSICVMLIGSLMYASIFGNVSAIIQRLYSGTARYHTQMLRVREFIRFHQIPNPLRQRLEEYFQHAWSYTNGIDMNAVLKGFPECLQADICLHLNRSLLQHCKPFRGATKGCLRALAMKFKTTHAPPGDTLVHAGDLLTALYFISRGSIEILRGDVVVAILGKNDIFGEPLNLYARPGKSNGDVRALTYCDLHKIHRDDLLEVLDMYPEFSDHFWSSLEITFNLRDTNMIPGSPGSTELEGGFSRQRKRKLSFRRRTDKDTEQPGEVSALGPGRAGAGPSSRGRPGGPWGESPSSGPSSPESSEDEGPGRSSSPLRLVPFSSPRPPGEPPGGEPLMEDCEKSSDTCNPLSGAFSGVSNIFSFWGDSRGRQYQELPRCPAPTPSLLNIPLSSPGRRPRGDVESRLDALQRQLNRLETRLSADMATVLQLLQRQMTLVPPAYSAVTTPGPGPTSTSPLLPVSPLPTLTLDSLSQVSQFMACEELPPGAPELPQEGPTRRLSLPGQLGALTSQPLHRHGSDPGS

C[C@@H]1CN(c2ccc(S(C)(=O)=O)cc2F)CCN1c1nccc(C(=O)NC2C3CC4CC2CC(O)(C4)C3)n1 (some centres not stated) showed an IC50 [1] of 0.0044 µM, an inhibition in vivo at 10 mg/kg [2] of 88% and an Activity [3] of 0%. The Vd [4] was 2.1 L/kg, the EC50 [5] was over 5 µM and the inhibition [6] was 17%. The Ratio [7] was over 30, the NOAEL at 672 h [8] was 625 mg/kg and the Activity [9] was “Non-Toxic”. The inhibition in vivo at 30 mg/kg [10] was 91%, the IC50 [11] was 8 µM and the Activity [12] was “Non-Toxic”.
